The record followed here is ChEMBL document CHEMBL1806421, “Design, synthesis and biological evaluation of urea derivatives from o-hydroxybenzylamines and phenylisocyanate as potential FabH inhibitors” (Bioorg Med Chem, 2011).

Data set [1] concerns the target T1, 3-oxoacyl-[acyl-carrier-protein] synthase 3 (Escherichia coli, UniProt C3TDZ2).
T1 sequence (C3TDZ2 whole entry): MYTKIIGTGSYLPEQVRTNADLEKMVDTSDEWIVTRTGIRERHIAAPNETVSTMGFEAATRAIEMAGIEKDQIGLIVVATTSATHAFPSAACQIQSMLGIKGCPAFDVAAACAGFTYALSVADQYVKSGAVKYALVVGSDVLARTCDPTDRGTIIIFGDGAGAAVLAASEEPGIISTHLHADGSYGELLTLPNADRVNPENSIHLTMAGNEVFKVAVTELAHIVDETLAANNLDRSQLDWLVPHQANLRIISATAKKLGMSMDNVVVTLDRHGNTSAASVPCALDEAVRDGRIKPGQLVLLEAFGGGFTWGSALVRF
In words: Inhibition of Escherichia coli FabH expressed in Escherichia coli DH10B cells assessed as incorporation of 3H signal in the product after 25 mins by liquid scintillation. A digest of the protocol:
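Native E. coli FabH was expressed from pET30 in DH10B and purified by Q-Sepharose, MonoQ and hydroxyapatite chromatography at 4 °C. Reaction used 20 mM Na₂HPO₄ pH 7.0, 0.5 mM DTT, holo-ACP and 1 nM FabH. It was stopped with ice-cold 50% TCA (5 min on ice) and the protein pelleted. ³H incorporation was read by liquid scintillation. Inhibitors came from DMSO stock, with final DMSO ≤2%.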

Data set [2] in a line: Toxicity in erythrocytes assessed as hemolytic activity. The format is cell-based. Conditions: erythrocyte.
The subject of another data set is Escherichia coli. In words: Antibacterial activity against Escherichia coli ATCC 35218 after 24 hrs by MTT assay. It counts as functional. Conditions: ATCC 35218, 24 h. In short, it runs like this: (§1)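 MIC by MTT colorimetry in Mueller-Hinton medium. Inoculum was about 10⁵ cfu/mL, added to serial dilutions made from DMSO solutions, then incubated at 37 °C for 24 h. MTT in PBS (0.01 mol/L, pH 7.4; 2 mg/mL) was added to each well. Dye was extracted with isopropanol containing 5% 1 mol/L HCl for 12 h at room temperature, and OD was read at 550 nm.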

For another data set, the system named is Pseudomonas fluorescens. Kind of data set: Antibacterial activity against Pseudomonas fluorescens after 24 hrs by MTT assay. It counts as functional. In short, it runs like this: as §1
For orientation: Formazan colour is commonly taken as a measure of viable cells.

A further data set has as its system Bacillus subtilis. In words: Antibacterial activity against Bacillus subtilis after 24 hrs by MTT assay. It counts as functional. A digest of the protocol: as §1
The subject of another data set is Staphylococcus aureus. Kind of data set: Antibacterial activity against Staphylococcus aureus after 24 hrs by MTT assay. It counts as functional. In short, it runs like this:
as §1

Values after ≈ are worked out from the molar mass of the structure shown.

For the compound `Nc1ccn([C@H]2CC[C@@H](COP(=O)(O)O)O2)c(=O)n1`, the IC50 in data set [1] worked out at 2.1 µM. Moreover, the LC30 in data set [2] was > 10000 mg/L.
In the case of `Oc1c(Br)cc(Br)cc1CNc1ccc(F)cc1`, the MIC against Escherichia coli is 50 mg/L (≈ 133 µM); against Pseudomonas fluorescens it was 12.5 mg/L (≈ 33.3 µM); against Bacillus subtilis it was 50 mg/L (≈ 133 µM); against Staphylococcus aureus it was 50 mg/L (≈ 133 µM).
Regarding `Oc1ccc(Br)cc1CNc1ccccc1F`, the MIC with Escherichia coli is 25 mg/L (≈ 84.4 µM); in the data set on Pseudomonas fluorescens, 6.25 mg/L (≈ 21.1 µM); in the data set with Bacillus subtilis, 50 mg/L (≈ 169 µM); against Staphylococcus aureus it was 25 mg/L (≈ 84.4 µM).
Turning to `Oc1ccc(Br)cc1CNc1ccc(F)cc1`, the MIC was 12.5 mg/L (≈ 42.2 µM) against Escherichia coli, 25 mg/L (≈ 84.4 µM) in the data set on Pseudomonas fluorescens, 50 mg/L (≈ 169 µM) with Bacillus subtilis and 12.5 mg/L (≈ 42.2 µM) against Staphylococcus aureus.
As to `Oc1ccc(Br)cc1CNc1ccccc1Cl`, the MIC worked out at 12.5 mg/L (≈ 40 µM) against Escherichia coli, 25 mg/L (≈ 80 µM) in the data set on Pseudomonas fluorescens, 50 mg/L (≈ 160 µM) against Bacillus subtilis and 6.25 mg/L (≈ 20 µM) against Staphylococcus aureus.
In the case of `Oc1ccc(Br)cc1CNc1ccccc1Br`, the MIC against Escherichia coli stood at 25 mg/L (≈ 70 µM); against Pseudomonas fluorescens it was 25 mg/L (≈ 70 µM); with Bacillus subtilis, 50 mg/L (≈ 140 µM); against Staphylococcus aureus, 50 mg/L (≈ 140 µM).
With `Oc1ccc(Br)cc1CNc1ccc(Br)cc1`, the MIC was 25 mg/L (≈ 70 µM) with Escherichia coli, 12.5 mg/L (≈ 35 µM) with Pseudomonas fluorescens, 25 mg/L (≈ 70 µM) against Bacillus subtilis and 25 mg/L (≈ 70 µM) in the data set on Staphylococcus aureus.
Consider `Cc1ccc(NCc2cc(Br)ccc2O)cc1`, for which the MIC against Escherichia coli, with Pseudomonas fluorescens, with Bacillus subtilis and against Staphylococcus aureus was 50 mg/L (≈ 171 µM) in each case.
For the compound `COc1ccc(NCc2cc(Br)ccc2O)cc1`, the MIC in the data set with Escherichia coli, against Pseudomonas fluorescens, with Bacillus subtilis and against Staphylococcus aureus was 50 mg/L (≈ 162 µM) throughout.
With `Oc1c(Br)cc(Br)cc1CNc1ccccc1F`, the MIC turned out to be 50 mg/L (≈ 133 µM) in the data set with Escherichia coli, 50 mg/L (≈ 133 µM) against Pseudomonas fluorescens, 50 mg/L (≈ 133 µM) in the data set on Bacillus subtilis and 25 mg/L (≈ 66.7 µM) against Staphylococcus aureus.
`Oc1c(Br)cc(Br)cc1CNc1ccccc1Cl`: the MIC turned out to be 25 mg/L (≈ 63.9 µM) in the data set on Escherichia coli, 50 mg/L (≈ 128 µM) in the data set on Pseudomonas fluorescens, 6.25 mg/L (≈ 16 µM) in the data set with Bacillus subtilis and 25 mg/L (≈ 63.9 µM) in the data set with Staphylococcus aureus.
As to `Oc1c(Br)cc(Br)cc1CNc1ccc(Cl)cc1`, the MIC was 25 mg/L (≈ 63.9 µM) against Escherichia coli, 12.5 mg/L (≈ 31.9 µM) against Pseudomonas fluorescens, 12.5 mg/L (≈ 31.9 µM) in the data set with Bacillus subtilis and 12.5 mg/L (≈ 31.9 µM) in the data set with Staphylococcus aureus.
As for `Oc1c(Br)cc(Br)cc1CNc1ccccc1Br`, the MIC against Escherichia coli worked out at 12.5 mg/L (≈ 28.7 µM); in the data set on Pseudomonas fluorescens, 50 mg/L (≈ 115 µM); against Bacillus subtilis, 50 mg/L (≈ 115 µM); against Staphylococcus aureus, 50 mg/L (≈ 115 µM).
With `Oc1c(Br)cc(Br)cc1CNc1ccc(Br)cc1`, the MIC in the data set with Escherichia coli came to 25 mg/L (≈ 57.3 µM); with Pseudomonas fluorescens, 50 mg/L (≈ 115 µM); in the data set on Bacillus subtilis, 50 mg/L (≈ 115 µM); with Staphylococcus aureus, 50 mg/L (≈ 115 µM).
Turning to `Cc1ccc(NCc2cc(Br)cc(Br)c2O)cc1`, the MIC in the data set on Escherichia coli, against Pseudomonas fluorescens, in the data set on Bacillus subtilis and in the data set on Staphylococcus aureus was 50 mg/L (≈ 135 µM) throughout.
For `COc1ccc(NCc2cc(Br)cc(Br)c2O)cc1`, the MIC against Escherichia coli stood at 50 mg/L (≈ 129 µM); against Pseudomonas fluorescens, 50 mg/L (≈ 129 µM); in the data set on Bacillus subtilis, 25 mg/L (≈ 64.6 µM); with Staphylococcus aureus, 50 mg/L (≈ 129 µM).
Turning to `O=C(Nc1ccccc1)N(Cc1cc(Br)ccc1O)c1ccccc1F`, the MIC against Escherichia coli came out at 12.5 mg/L (≈ 30.1 µM); with Pseudomonas fluorescens, 25 mg/L (≈ 60.2 µM); with Bacillus subtilis, 25 mg/L (≈ 60.2 µM); against Staphylococcus aureus, 50 mg/L (≈ 120 µM). Besides, the IC50 in data set [1] was 37.4 µM. Further, the LC30 in data set [2] is > 10000 mg/L.

Broadly, the IC50 is the concentration that inhibits the measured activity by half. The term MIC denotes the lowest concentration found to suppress growth. A lower MIC goes with greater potency.
